Laboratory results reported in ChEMBL document CHEMBL4014329, “Selective Inhibition of Escherichia coli RNA and DNA Topoisomerase I by Hoechst 33258 Derived Mono- and Bisbenzimidazoles” (J Med Chem, 2017).
In brackets after ≈: the same amount, converted by molar mass. Activity calls are given as the source filed them. The calls are words filed in the database; no cut-off is given here.

Key:
Enterococcus faecalis = test: Antibacterial activity against Enterococcus faecalis ATCC 29212 after 24 hrs by microbroth dilution method; type: functional; conditions: ATCC 29212, 24 h
Procedure, shortened: (§1)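 Microbroth dilution per CLSI guidelines. Organisms grown in Mueller−Hinton broth at 37 °C with shaking to log phase, pelleted, resuspended in 0.85% saline to OD625 0.1. Final inoculum 5 × 10^5 CFU/mL; triplicate; 24 h at 37 °C. OD625 read; MIC = lowest concentration completely inhibiting growth versus untreated controls.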

Staphylococcus aureus [1] = test: Antibacterial activity against Staphylococcus aureus ATCC 33591 after 24 hrs by microbroth dilution method; type: functional; conditions: ATCC 33591, 24 h; procedure, shortened: as §1
Enterococcus faecium = test: Antibacterial activity against Enterococcus faecium BM4105RF after 24 hrs by microbroth dilution method; type: functional
Procedure, shortened: (§2)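 Mueller-Hinton broth cultures grown at 37 °C with shaking to log phase, pelleted, resuspended in 0.85% saline to OD625 0.1. Broth microdilution per CLSI guidelines, final inoculum 5 × 10^5 CFU/mL, in triplicate, 24 h at 37 °C. Growth read as OD625. MIC is the lowest concentration giving complete growth inhibition versus untreated controls.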

Escherichia coli [2] = test: Antibacterial activity against Escherichia coli ATCC 25922 after 24 hrs by microbroth dilution method; type: functional; conditions: ATCC 25922, 24 h; procedure, shortened: as §1
Staphylococcus aureus [3] = test: Antibacterial activity against methicillin-resistant Staphylococcus aureus 33591 after 24 hrs by microbroth dilution method; type: functional; conditions: Staphylococcus aureus, 33591, 24 h; procedure, shortened: as §2
Citrobacter freundii = test: Antibacterial activity against Citrobacter freundii 4747CFAA after 24 hrs by microbroth dilution method; type: functional; procedure, shortened: as §1
Shigella flexneri = test: Antibacterial activity against Shigella flexneri 2457NR517 after 24 hrs by microbroth dilution method; type: functional; conditions: 2457NR517, 24 h; procedure, shortened: as §2
Staphylococcus aureus [4] = test: Antibacterial activity against Staphylococcus aureus ATCC 29213 after 24 hrs by microbroth dilution method; type: functional; conditions: ATCC 29213, 24 h; procedure, shortened: as §1
[5] = system: Staphylococcus epidermidis; test: Antibacterial activity against Staphylococcus epidermidis ATCC 12384 after 24 hrs by microbroth dilution method; type: functional; conditions: ATCC 12384, 24 h; procedure, shortened: as §1
Acinetobacter baumannii = test: Antibacterial activity against Acinetobacter baumannii ATCC 19606 after 24 hrs by microbroth dilution method; type: functional; conditions: ATCC 19606 = CIP 70.34 = JCM 6841, 24 h; procedure, shortened: as §1
Staphylococcus aureus [6] = test: Antibacterial activity against methicillin-resistant Staphylococcus aureus A960649 after 24 hrs by microbroth dilution method; type: functional; conditions: A960649, 24 h; procedure, shortened: as §2
[7] = Binding affinity to dA60.dT60 B-DNA duplex (unknown origin) assessed as change in melting temperature at 10 uM by UV-vis spectrophotometric analysis
Procedure, shortened: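 UV melting of dA60·dT60 at 1 μM/duplex with compound at 10 μM. Buffer 10 mM sodium cacodylate, 0.1 mM EDTA, 100 mM NaCl, pH 7.0; duplex pre-annealed from 95 °C. Compound stocks in DMSO diluted into buffer. Heating at 0.2 °C/min, monitored at 260 nm, points every 1.0 °C; Tm taken from derivatives.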

[8] = Binding affinity to dA60.dT60 B-DNA duplex (unknown origin) assessed as induction of biphasic transition at <5 uM by UV-vis spectrophotometric analysis
Klebsiella pneumoniae = test: Antibacterial activity against Klebsiella pneumoniae NR15410 after 24 hrs by microbroth dilution method; type: functional; conditions: NR15410, 24 h; procedure, shortened: as §1
Enterobacter cloacae = test: Antibacterial activity against Enterobacter cloacae ATCC 13047 after 24 hrs by microbroth dilution method; type: functional; conditions: ATCC 13047, 24 h; procedure, shortened: as §1
Escherichia coli [9] = test: Antibacterial activity against Escherichia coli K-12 after 24 hrs by microbroth dilution method; type: functional; conditions: K-12, 24 h; procedure, shortened: as §1
Pseudomonas aeruginosa = test: Antibacterial activity against Pseudomonas aeruginosa ATCC 27853 after 24 hrs by microbroth dilution method; type: functional; conditions: ATCC 27853, 24 h; procedure, shortened: as §1
DU-145 = test: Cytotoxicity against human DU145 cells after 48 hrs by SRB assay; type: cell-based; conditions: Homo sapiens, DU-145, 48 h
Procedure, shortened: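 Cells cultured per ATCC protocols, seeded and grown 24 h (37 °C, 5% CO2), then treated in triplicate at final 20, 10, 5, 2.5, 1.25, 0.625 and 0.0625 μM for 48 h. Fixed with cold TCA (16% final, 4 °C, 1 h), stained with SRB in 1% acetic acid, dye solubilized in 10 mM Tris base, A560 read. IC50 derived; study in duplicate.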

[10] = Inhibition of Escherichia coli DNA topoisomerase 1 using plasmid pBAD-GFPuv as substrate after 15 mins by agarose gel electrophoresis
Procedure, shortened: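 E. coli topoisomerase I at 6 nM relaxing 150 ng supercoiled pBAD-GFPuv. 15 min at 37 °C, phenol-stopped, 1% agarose gel, ethidium stain. IC50 is the concentration leaving 50% DNA supercoiled; three independent determinations.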

Escherichia coli [11] = test: Inhibition of Escherichia coli RNA topoisomerase 1 using circular RNA as substrate up to 50 uM after 1.5 hrs by SDS-PAGE analysis
Procedure, shortened: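 10 nM E. coli topoisomerase I premixed with reaction buffer and inhibitor diluted in DMSO, then circular RNA substrate added; 1.5 h incubation. Stopped with proteinase K/SDS/EDTA buffer. Trefoil RNA knot product separated from circular substrate on 15% TBE−urea gels and detected by phosphorimaging. DMSO-only control included.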

Row | Compound | MIC (Enterococcus faecalis) [µg/mL] | MIC (Staphylococcus aureus [1]) [µg/mL] | MIC (Enterococcus faecium) [µg/mL] | MIC (Escherichia coli [2]) [µg/mL] | MIC (Staphylococcus aureus [3]) [µg/mL] | MIC (Citrobacter freundii) [µg/mL] | MIC (Shigella flexneri) [µg/mL] | MIC (Staphylococcus aureus [4]) [µg/mL] | MIC [5] [µg/mL] | MIC (Acinetobacter baumannii) [µg/mL] | MIC (Staphylococcus aureus [6]) [µg/mL] | ΔTm [7] [°C] | Activity [8] | MIC (Klebsiella pneumoniae) [µg/mL] | MIC (Enterobacter cloacae) [µg/mL] | MIC (Escherichia coli [9]) [µg/mL] | MIC (Pseudomonas aeruginosa) [µg/mL] | IC50 (DU-145) [µM] | IC50 [10] [µM] | inhibition (Escherichia coli [11])
1 | CN1CCN(c2ccc3nc(-c4ccc(OCCCN)cc4)[nH]c3c2)CC1 | > 32 | > 32 | > 32 | > 32 | > 32 | > 32 | > 32 | > 32 | > 32 | > 32 | > 32 | 3.3 | Active | > 32 | > 32 | > 32 | > 32 | – | – | –
2 | C#CCCCCCCc1cn(CCOc2ccc(-c3nc4ccc(N5CCN(C)CC5)cc4[nH]3)cc2)nn1 | 16 to 32 (≈ 31.3 to 62.5 µM) | 16 to 32 (≈ 31.3 to 62.5 µM) | > 32 | 16 (≈ 31.3 µM) | – | > 32 | > 32 | 16 to 32 (≈ 31.3 to 62.5 µM) | > 32 | > 32 | – | 0.5 | Active | > 32 | > 32 | 16 (≈ 31.3 µM) | 16 (≈ 31.3 µM) | – | – | –
3 | CN1CCN(c2cc(C(=O)O)c3nc(-c4ccc(O)cc4)[nH]c3c2)CC1 | > 32 | > 32 | – | > 32 | – | – | – | > 32 | – | – | – | 0 | Active | – | – | > 32 | > 32 | – | – | –
4 | C#CCOCCCCCCOc1ccc(-c2nc3ccc(N4CCN(C)CC4)cc3[nH]2)cc1 | 16 to 32 (≈ 35.8 to 71.7 µM) | 16 to 32 (≈ 35.8 to 71.7 µM) | > 32 | 16 (≈ 35.8 µM) | > 32 | > 32 | > 32 | 16 to 32 (≈ 35.8 to 71.7 µM) | > 32 | > 32 | > 32 | 1.4 | Active | > 32 | > 32 | 16 (≈ 35.8 µM) | 16 (≈ 35.8 µM) | – | – | –
5 | CN1CCN(c2ccc3nc(-c4ccc5nc(-c6ccc(O)cc6)[nH]c5c4)[nH]c3c2)CC1.Cl.Cl.Cl | 16 to 32 | 16 to 32 | – | 8 to 16 | – | – | – | > 32 | – | – | – | – | – | – | – | 8 | 8 | > 10 | – | –
6 | Oc1ccc(-c2nc3ccccc3[nH]2)cc1 | 16 (≈ 76.1 µM) | 16 to 32 (≈ 76.1 to 152 µM) | > 32 | 16 (≈ 76.1 µM) | > 32 | > 32 | > 32 | 16 to 32 (≈ 76.1 to 152 µM) | > 32 | 16 to 32 (≈ 76.1 to 152 µM) | > 32 | 0 | Active | > 32 | > 32 | 16 (≈ 76.1 µM) | 16 (≈ 76.1 µM) | – | – | –
7 | CN1CCN(c2ccc3nc(-c4ccc(OCCN=[N+]=[N-])cc4)[nH]c3c2)CC1 | 16 to 32 (≈ 42.4 to 84.8 µM) | 16 to 32 (≈ 42.4 to 84.8 µM) | > 32 | 16 (≈ 42.4 µM) | > 32 | > 32 | > 32 | ≥ 32 | > 32 | > 32 | > 32 | 1.9 | Active | > 32 | > 32 | 16 (≈ 42.4 µM) | 16 (≈ 42.4 µM) | – | – | –
8 | C#CCOCCOCCOCCOCCOCCOCCOc1ccc(-c2nc3ccc(-c4nc5ccc(N6CCN(C)CC6)cc5[nH]4)cc3[nH]2)cc1 | 16 to 32 (≈ 22 to 44 µM) | 16 to 32 (≈ 22 to 44 µM) | ≥ 32 | 16 to 32 (≈ 22 to 44 µM) | > 32 | > 32 | ≥ 32 | 16 to 32 (≈ 22 to 44 µM) | 16 to 32 (≈ 22 to 44 µM) | > 32 | > 32 | 13.1 | Active | > 32 | > 32 | 2 to 4 (≈ 2.75 to 5.5 µM) | 16 to 32 (≈ 22 to 44 µM) | > 10 | > 50 | inactive
